Assays:
PBMC = assay: Cytotoxicity against human PBMC cells assessed as viable fractions using annexin V-FITC/propidium iodide staining by flow cytometry; type: cell-based
Summary of the method: (§1)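 Human multiple myeloma INA-6 cells or mononuclear cells from peripheral blood of healthy donors exposed to a range of compound concentrations. Viable fraction taken as annexin V/PI double-negative cells; EC50 derived.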

[1] = Cytotoxicity against human INA-6 cells assessed as viable fractions using annexin V-FITC/propidium iodide staining by flow cytometry; type: functional, cell-based; summary of the method: as §1

| Compound | EC50 (PBMC) | EC50 [1] |
| --- | --- | --- |
| CC1=CC(=O)c2c(ccc(O)c2O)C1=O | 100 µM | 75 µM |
| COc1cccc2c1C(=O)C=C(C)C2=O | 16 µM | 4 µM |
| CC1=C(O)C(=O)c2cc(O)c(O)cc2C1=O | – | 52 µM |
| CC1=C(O)C(=O)c2c(O)ccc(O)c2C1=O | – | > 100 µM |
| COc1ccc2c(c1OC)C(=O)C=C(C)C2=O | 13 µM | 15 µM |
| COc1ccc2c(c1OC)C(=O)C(O)=C(C)C2=O | – | > 100 µM |
| COc1cc2c(c(OC)c1OC)C(=O)C=C(C)C2=O | 7.5 µM | 8 µM |
| COc1cc2c(c(OC)c1OC)C(=O)C(O)=C(C)C2=O | – | > 100 µM |
| CC1=C(O)C(=O)c2c(cc(O)c(O)c2O)C1=O | 70 µM | 7 µM |
| COc1cc2c(cc1OC)C(=O)C(C)=CC2=O | 6.5 µM | 6 µM |
| CC1=C(O)C(=O)c2cc(O)ccc2C1=O | – | > 100 µM |
| CC1=CC(=O)c2cc(O)ccc2C1=O | 17 µM | 13 µM |
| COc1ccc2c(c1)C(=O)C(O)=C(C)C2=O | 50 µM | > 100 µM |
| COc1ccc2c(c1O)C(=O)C(O)=C(C)C2=O | – | > 100 µM |
| COC1=C(C)C(=O)c2ccc(O)c(O)c2C1=O | – | > 100 µM |
| COc1cc2c(cc1OC)C(=O)C(O)=C(C)C2=O | – | > 100 µM |
| CC1=C(O)C(=O)c2c(ccc(O[C@@H]3O[C@H](CO)[C@@H](O)[C@H](O)[C@H]3O)c2O)C1=O [DIONCOQUINONE A] | – | 29 µM |
| CC1=C(O)C(=O)c2c(ccc(O)c2O)C1=O [DIONCOQUINONE B] | – | 11 µM |
| COc1cc2c(c(O)c1O)C(=O)C(O)=C(C)C2=O [DIONCOQUINONE C] | – | 14 µM |
| COC1=C(C)C(=O)c2cc(OC)c(O)c(O)c2C1=O [DIONCOQUINONE D] | – | 80 µM |
| COc1c(O)cc2c(c1O)C(=O)C(O)=C(C)C2=O [DIONCOQUINONE E] | – | 100 µM |
| CC1=C(O)C(=O)c2c(O)cccc2C1=O [DROSERONE] | – | > 100 µM |
| N[C@@H](Cc1ccc(N(CCCl)CCCl)cc1)C(=O)O [MELPHALAN] | 3 µM | 2 µM |
| CC1=CC(=O)c2c(O)cccc2C1=O [PLUMBAGIN] | 0.8 µM | 0.8 µM |

From ChEMBL document CHEMBL1914341, “Anti-tumoral activities of dioncoquinones B and C and related naphthoquinones gained from total synthesis or isolation from plants” (Eur J Med Chem, 2011)
